Experimental data gathered from unrelated publications.
Each line is one published result; the experiments were not run side by side.
Target: Serine/threonine-protein kinase PAK 5 (PAK5, Homo sapiens, UniProt Q9P286)

| SMILES | observed | action | method | tested at | quantity | value |
| --- | --- | --- | --- | --- | --- | --- |
| COc1ccc2cc(OCC3(C(=O)O)CN(C(=O)c4ccc(F)cc4)C3)ccc2c1 | cell-free assay | – | competition with immobilised ligand | 1 µM | remaining binding | 100% |
| C[C@H]1CCN(c2nccc(-c3cnn4ncccc34)n2)C1 | binding | – | – | 1 µM | remaining binding | 100% |
| Nc1c(C(=O)NCc2ccc(C(=O)NCCCC3CCCCC3)cc2)cnn1-c1ccccc1 | cell-free assay | – | competition with immobilised ligand | 0.1 µM | remaining binding | 100% |
| CCCOc1ccc(OC)c(F)c1C(=O)c1ccc(C(=O)N[C@@H]2CNC[C@H]2NC(=O)c2ccc3[nH]ncc3c2)cc1 | enzyme activity | inhibitor | – | 10 µM | remaining activity | 85% |
| Cc1ccc(Nc2nccc(N(C)c3ccc4c(C)n(C)nc4c3)n2)cc1S(N)(=O)=O | cell-free assay | inhibitor | – | 0.5 µM | remaining signal | 95.4% |
| Cc1noc([C@H]2C[C@@H](c3ccc(C(F)(F)F)cc3)CN(C(=O)N3CCS(=O)(=O)C3)C2)n1 | cell-free assay | – | competition with immobilised ligand | 1 µM | remaining binding | 100% |
| N#CCCc1ccc2c(c1)-c1[nH]c3ccc([N+](=O)[O-])cc3c1CC(=O)N2 | cell-free assay | – | – | 0.5 µM | remaining signal | 60.3% |
| Cn1c(=O)n(-c2ccc(C(C)(C)C#N)cc2)c2c3cc(-c4cnc5ccccc5c4)ccc3ncc21 | enzyme activity | inhibitor | – | 10 µM | remaining activity | 90% |
| Cc1cc(NC(=O)c2cccc3cc(-c4cccc5[nH]nc(N)c45)ccc23)ccc1F | enzyme activity | inhibitor | – | 0.1 µM | activity vs control | 88% |
| COc1cc(Nc2cnc(C#N)c(O[C@H](C)CN(C)C)n2)ncc1-c1cnn(C)c1 | enzyme activity | inhibitor | radiometric | 1 µM | remaining activity | 93% |
| CCN(CC)CCNC(=O)c1c(C)[nH]c(/C=C2\C(=O)Nc3ccc(F)cc32)c1C | enzyme activity | inhibitor | – | 10 µM | inhibition | 55% |
| CC(C)(O)[C@H]1CC[C@H](Nc2ccc3ncc(-c4cccc(C(F)(F)F)c4)n3n2)CC1 | enzyme activity | inhibitor | – | 1 µM | remaining activity | 98.1% |
| CN1CCN(c2cnc3c(C4CCN(C(=O)c5ccc(OC(F)(F)F)cc5N)CC4)ncnc3c2)CC1 | cell-free assay | – | competition with immobilised ligand | 1 µM | remaining binding | 100% |
| O=C(Nc1cnn(-c2csc(C(=O)NC3COC3)c2)c1)Nc1ccccc1Cl | enzyme activity | inhibitor | – | 5 µM | remaining activity | 92.1% |
| FC(F)(F)Oc1cccc(-c2cnc3ccc(-c4ccncc4)nn23)c1 | enzyme activity | inhibitor | radiometric | 1 µM | activity vs control | 72% |
| CC(C)(C)c1nc2c(s1)c1nc(N)ncc1c1ccc(NS(=O)(=O)c3c(F)cccc3F)c(F)c12 | enzyme activity | inhibitor | radiometric | 1 µM | remaining activity | 77% |
| Cc1cnc(NC2CCOCC2)nc1-n1cnc(C(=O)NC(CN)c2cc(F)cc(Cl)c2)c1 (centres unmarked) | enzyme activity | inhibitor | radiometric | 1 µM | remaining activity | 83% |
| CC/C(=N\NC(=O)NCc1cccc(O)c1)c1ccc(O)c(C)c1O | enzyme activity | inhibitor | – | 0.1 µM | inhibition | -3.9% |
| O=C1Nc2ccc(Cl)cc2C1=Cc1cc(Cl)c(O)c(Cl)c1 | cell-free assay | – | – | 0.5 µM | remaining signal | 91.5% |
| COc1cc2ncnc(Nc3ccc(Oc4ccccc4)cc3C)c2cc1OC | enzyme activity | inhibitor | – | 1 µM | inhibition | 1% |
| CNC(=O)c1cc(Oc2ccc(NC(=O)Nc3ccc(Cl)c(C(F)(F)F)c3)cc2)ccn1 | enzyme activity | inhibitor | – | 10 µM | inhibition | -21% |
| FC(F)(F)c1ccc2c(c1)nc(-c1cccnc1)n2C1CC1 | cell-free assay | – | competition with immobilised ligand | 1 µM | remaining binding | 100% |
| CCOc1cc(-c2nncn2C)ccc1Nc1ncc2cc(C)nc(NCC(C)(C)C)c2n1 | enzyme activity | inhibitor | FRET | 1 µM | inhibition | < 15% |
| COCCOc1nc(-c2ccc(Cl)nc2)nc2c1CN(C(=O)c1ncn3ccccc13)CC2 | cell-free assay | – | competition with immobilised ligand | 0.1 µM | remaining binding | 100% |
| Oc1cccc(-c2nc(N3CCOCC3)c3oc4ncccc4c3n2)c1 | enzyme activity | inhibitor | – | 10 µM | remaining activity | 112% |
| Cn1nc(C(=O)NCc2ccc(C(=O)O)cc2)cc1-c1ccc2[nH]ccc2c1 | cell-free assay | – | competition with immobilised ligand | 0.1 µM | remaining binding | 62% |
| Nc1nc(Nc2ccccc2)sc1C(=O)c1c(F)cccc1F | enzyme activity | inhibitor | – | 10 µM | remaining activity | 66% |
| CCC(=O)N[C@@H]1CC[C@H](C(=O)N(C)c2ccc(-c3nc4ccccc4o3)cc2)C1 | cell-free assay | – | competition with immobilised ligand | 1 µM | remaining binding | 100% |
| CC(C)(C)C(=O)c1sc(NC2CCCCC2)nc1N | enzyme activity | inhibitor | – | 10 µM | remaining activity | 110% |
